Reference: the RNAGym collection of RNA variant scans (doi:10.1126/science.aae0568)
Fewer inactive variants are shown than the library holds.

B1: tRNA (parent)
chain: GUUCCGUUGGCGUAAUGGUAACGCGUCUCCCUCCUAAGGAGAAGACUGCGGGUUCGAGUCCCGUACGGAACG

Variants of: B1
Experiment: yeast fitness relative to wild type (ratio to wild type); higher = fitter; tRNA-Arg(CCU), competitive growth, 37 C, YPD
Outline: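 The tRNA-Arg(CCU) gene variants were made by chemical synthesis with a 3% per-site mutation rate at 69 sites and inserted at the native genomic locus of Saccharomyces cerevisiae. After pooling, the strains were competed in YPD at 37°C for 24 hours in six parallel replicates. Gene amplicons from the start population and each end population were read by 100-nucleotide paired-end sequencing, and Darwinian fitness relative to wild type was taken from genotype frequency changes. Genotypes needed ≥ 100 starting reads, and estimates < 0.5 were set to 0.5.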

| Variant | yeast fitness |
| --- | --- |
| A14C U19G U59C A69G | ≤ 0.5 |
| U13C G48A C62A | 0.689 |
| A14C C24G C31A C33G G44C | 0.584 |
| A14G C49G A69U A70C | 0.618 |
| A14G C24U C55U G67C | ≤ 0.5 |
| A14G G18A C22G C49A | ≤ 0.5 |
| A14G G18C C30G G52C C61A | ≤ 0.5 |
| U13G G41U C66G | ≤ 0.5 |
| A14G A45G G50A | ≤ 0.5 |
| U13G U16G C31G C49U A57G | ≤ 0.5 |
| A14C C49G A70U | ≤ 0.5 |
| A14U A15G C55G C61G | 0.637 |
| U13C G44C G58C | 0.661 |
| A14G G41C C46A | 0.791 |
| U13G G18A A20U C31G | 0.566 |
| U13G A42U C55U C62G A70C | 0.525 |
| A14U A15G C34G | ≤ 0.5 |
| U13G C30U C55A | ≤ 0.5 |
| A14G A36C A57C G68A | ≤ 0.5 |
| A14C C55G A57U C62U | ≤ 0.5 |
| U13C C29G A36G G41A | ≤ 0.5 |

| Variant | yeast fitness |
| --- | --- |
| U13G C61A C66A | ≤ 0.5 |
| U13G C22U G25A | 1.01 |
| A14G C22U C34U U54C C55A | ≤ 0.5 |
| A14U A21C | 0.705 |
| A14U A21U | 0.547 |
| A14C U28A C61G A69G | ≤ 0.5 |
| A14C G39A | 0.754 |
| A14C C46G C62U C66U | ≤ 0.5 |
| A14G U26G A37U A45U G51A A65C | ≤ 0.5 |
| U13C C55A | 0.611 |
| A14G C31U U35C A40G A65U | ≤ 0.5 |
| A14C A21C C46A C49U | ≤ 0.5 |
| A14C G50A C55G C62A | 0.692 |
| A14C U47C | 0.79 |
| U13G U19A C27G | 0.626 |
| A14C G67A | 0.695 |
| A14G U26G | 0.81 |
| U13G A69U | 0.931 |
| A14C C29A G50A G68C A70C | ≤ 0.5 |
| U13G A21C C46U G50A | 0.582 |
| A14C C34A C61U U64A A69G | ≤ 0.5 |

| Variant | yeast fitness |
| --- | --- |
| A14G U32A | 0.554 |
| A14G C30A A42G G44A | 0.569 |
| U13G | 1.03 |
| U13C C49G C61G | ≤ 0.5 |
| A14G U64C | 0.924 |
| A14G C22U C24U A65C | ≤ 0.5 |
| A14G C22U A70C | ≤ 0.5 |
| A14C A15U C30U C34G A43G G48C C49U C61U | ≤ 0.5 |
| U13C G25C U28G G58A C60G | 0.622 |
| A14U A21G C29G U59A | ≤ 0.5 |
| A14G C31U G68A | 0.568 |
| A14U A70U | 0.713 |
| A14G A21C | 0.866 |
| A14G A21G | 0.989 |
| A14G U16G G18C U59A A65U | ≤ 0.5 |
| A14C A15U C27U U32C U35G A70U | ≤ 0.5 |
| A14G A42U C62U A70C | ≤ 0.5 |
| A14U A40U U54A C55U U64C | ≤ 0.5 |
| U13G G56A | 1.06 |
| A14G A36G A45U | 0.534 |
| A14G A65C | 0.903 |

| Variant | yeast fitness |
| --- | --- |
| A14G A65U | 0.737 |
| A14G C31U A37G A45C A70G | ≤ 0.5 |
| U13G U47G C66U | ≤ 0.5 |
| A14C C24A A37G C60U | ≤ 0.5 |
| A14C G23A A45U C61U | 0.782 |
| A14G C49G G56C | ≤ 0.5 |
| A14C A37C A65U | ≤ 0.5 |
| A14G C55G A57C | 0.598 |
| A14G C55U A65G | 0.513 |
| A14U A37U U47A | 0.632 |
| A14U A37U U47C | ≤ 0.5 |
| A14U C24G A57C | ≤ 0.5 |
| A14G A37G | 0.718 |
| A14C C22U U32A C34U C66U | 0.576 |
| A14G U28C G67A | 0.534 |
| A14U A15C C31G A43U | 0.627 |
| A14G A21C G63C | 0.546 |
| A14C A21U C46A A69C | 0.59 |
| A14G U32C C55U | ≤ 0.5 |
| A14G C24U G56A | 0.813 |
| A14G A36U A65G | ≤ 0.5 |
